Screening data as filed in PubChem BioAssay.
DENV2 CPE rescue – inhibitors of DENV2 cytopathic effect. 350,000 compounds, 1.7% hits. AID 651640. DENV2-infected cells, cytopathic effect rescue, plate reader. CPE inhibition, % at 9.99 µM; in the data active = CPE inhibition above about 20%, passing the limit was not always enough; tested in BHK-21 cells
E-sel inducer – induces E-selectin expression in human endothelial cells; P16581; HUVEC E-selectin immunofluorescence imaging; normalized: neutral wells 0, TNF-alpha wells 100; activation, % at 7.58 µM; 260,000 compounds, 0.37% hits; AID 686992;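 active = mean E-selectin-positive cell signal at least 10% of the positive control, reached in at least 60% of replicates, without over 20% cell loss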
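System: HUVEC / Compound: single concentration / Signal: immunofluorescence imaging / Read-out: percent E-selectin-positive cells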
SIRT5 inh – inhibitors of human sirtuin-5 desuccinylase; Purified SirT5, succinyl-peptide AMC, trypsin-coupled fluorescence; 330,000 compounds, 1.1% hits; inhibition, % at 15 µM; Q9NXA8; in the data active = inhibition above about 15%
Target sequence (Q9NXA8 whole entry, looked up): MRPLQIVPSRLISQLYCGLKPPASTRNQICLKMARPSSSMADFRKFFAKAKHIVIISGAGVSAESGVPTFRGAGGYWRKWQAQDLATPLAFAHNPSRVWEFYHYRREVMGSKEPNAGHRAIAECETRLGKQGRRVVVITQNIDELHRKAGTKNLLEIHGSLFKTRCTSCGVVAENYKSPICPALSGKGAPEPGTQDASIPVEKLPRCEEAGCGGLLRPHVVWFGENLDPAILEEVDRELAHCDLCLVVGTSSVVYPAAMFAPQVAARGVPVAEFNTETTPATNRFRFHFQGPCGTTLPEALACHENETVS
Numbers stand for hits; . = inactive; ? = inconclusive; / = not tested or not shown; ! = repeats disagree. An excerpt weighted towards active compounds, which were near 2.8% of everything screened.

SMILES	DENV2 CPE rescue	E-sel inducer	SIRT5 inh
CCCC(=O)Nc1ccc2c(c1)OC[C@@H](C)N(CCC(F)(F)F)C[C@H](C)[C@H](OC)CN(C)C2=O	.	.	.
O=C(COc1ccc(Cl)cc1)Nc1nnc(S(=O)(=O)N2CCCCCC2)s1	.	115	.
COC(=O)c1c(-c2ccc(OC)cc2)sc2cc3c(cc12)OCO3	20	/	/
COCC#Cc1ccc2c(c1)O[C@H](CN(C)S(=O)(=O)c1cccc(OC)c1)[C@H](C)CN([C@@H](C)CO)S2(=O)=O	.	.	.
CNC(=O)C[C@@H]1CC[C@H]2[C@H](COc3ccc(NC(=O)c4ccc(OC)cc4)cc3C(=O)N2C)O1	.	.	.
COc1ccc(CN(C)C[C@@H]2Oc3ccc(NS(=O)(=O)c4c(C)noc4C)cc3C(=O)N([C@H](C)CO)C[C@H]2C)cc1	.	.	.
C[C@H](CO)N1C[C@H](C)[C@@H](CN(C)C(=O)NC2CCCCC2)Oc2ccc(NC(=O)CCC(F)(F)F)cc2CC1=O	32	.	.
CCS(=O)(=O)N[C@H]1CC[C@@H](CC(=O)NCc2ccccn2)O[C@H]1CO	.	.	.
CC=Cc1ccc2n(c1=O)C[C@H]1[C@H](CO)[C@@H](C(=O)NC3Cc4ccccc4C3)N(CC)[C@@H]21 (mixture of isomers)	.	.	.
COc1cccc(NC(=O)Nc2ccc3c(c2)C(=O)N(C)C[C@H](OC)[C@@H](C)CN(CC2CC2)[C@H](C)CO3)c1	.	.	.
C[C@@H]1CN([C@H](C)CO)S(=O)(=O)c2ccc(C#CC3CCCC3)cc2O[C@@H]1CN(C)Cc1cncnc1	/	.	/
COC(=O)/C=C/c1cnc[nH]1	51	.	/
COCC(=O)N(C)C[C@@H]1Oc2cc(-c3ccc(OC)cc3)ccc2S(=O)(=O)N([C@H](C)CO)C[C@H]1C	.	.	.
COc1ccc(S(=O)(=O)N[C@@H]2CC[C@@H](CC(=O)N3CCN(c4ccccc4)CC3)O[C@H]2CO)cc1	.	.	.
COc1ccc(C(=O)N2CCN(S(=O)(=O)c3ccc(C)cc3)CC2)cc1S(=O)(=O)N1CCOCC1	.	.	20.4
COc1ccccc1P(=O)(Cc1ccccc1[N+](=O)[O-])c1ccccc1 (stereo unspecified)	.	59	.
C[C@@H]1CCCCO[C@@H](CN(C)S(=O)(=O)c2ccc(F)cc2)[C@H](C)CN([C@@H](C)CO)C(=O)c2cc(NC(=O)Nc3ccc(C(F)(F)F)cc3)ccc2O1	.	/	.
O=C(Nn1c(-c2ccncc2)nc2ccccc2c1=O)c1ccc(Br)cc1	.	/	.
CC=Cc1ccc2n(c1=O)C[C@@H]1[C@@H](CO)[C@H](C(=O)NCc3ccc(F)cc3)N(CC)[C@H]21 (mixture of isomers)	.	.	.
CCCC(=O)Nc1ccc2c(c1)C(=O)N(C)C[C@@H](OC)[C@H](C)CN(C(=O)CN(C)C)[C@H](C)CO2	.	.	.
CCn1c(C)nc2cc(C(=O)NNC(=O)Nc3ccc(Cl)c(Cl)c3)ccc21	.	.	17.7
CN(C)c1ccc(O)c2c1CC1CC3[C@@H](N(C)C)C(=O)C(C(N)=O)=C(O)[C@]3(O)C(=O)C1=C2O (stereo partly specified)	.	.	33.9
O=C(C[C@@H]1CC[C@H](NC(=O)C2CCOCC2)[C@@H](CO)O1)NCc1ccncc1	.	.	.
C[C@H](CO)N1C[C@H](C)[C@H](CN(C)C(=O)Nc2ccc(F)cc2)Oc2ncc(-c3ccc(C#N)cc3)cc2C1=O	.	.	.
Cc1cccc(NC(=O)CCCN2C(=O)C(c3ccccc3)Oc3cccnc32)c1C (stereo unspecified)	?	57	.
SMILES	DENV2 CPE rescue	E-sel inducer	SIRT5 inh
CO[C@@H]1CN(C)C(=O)c2cc(NC(C)=O)ccc2OC[C@H](C)N(Cc2cccnc2)C[C@H]1C	/	.	/
COCC(=O)N1[C@@H](CO)[C@H](c2ccc(-c3cccc(OC)c3)cc2)C12CN(C(C)=O)C2	31	.	.
C=C(C)CNC(=O)CCc1nnc(Cc2cccc(C(F)(F)F)c2)o1	.	/	.
O=C(NCC1CCCCC1)c1cccnc1Cl	.	/	.
COCC(=O)Nc1ccc2c(c1)C(=O)N(C)C[C@@H](OC)[C@@H](C)CN(Cc1ccccc1OC)[C@H](C)CO2	.	.	.
C[C@@H]1CN([C@H](C)CO)C(=O)c2cccc(NS(=O)(=O)c3ccc(F)cc3)c2O[C@@H]1CN(C)CC1CCCCC1	.	.	.
COc1ccc(NC(=O)N(C)C[C@@H]2OCc3ccccc3-c3c(n(C)c4ccccc34)C(=O)N([C@@H](C)CO)C[C@@H]2C)cc1	.	.	21
C[C@H]1CN([C@@H](C)CO)C(=O)CCCn2cc(nn2)CO[C@@H]1CN(C)C(=O)c1ccc(N2CCN(C)CC2)cc1	64!	.	.
CCOc1ccccc1NC(=O)CN1c2cccc3cccc(c23)S1(=O)=O	.	.	18.5
COCCCNC(=O)CNC(=O)c1nn(-c2ccc(OC)c(Cl)c2)c(=O)c2ccccc12	.	.	17
C[C@H](O)C#Cc1ccc2c(c1)O[C@@H](CN(C)Cc1ccc(-c3ccccc3)cc1)[C@H](C)CN([C@H](C)CO)S2(=O)=O	.	.	28
CO[C@H]1CN(C)C(=O)c2ccc(NC(C)=O)cc2OC[C@H](C)N(C(=O)C2CCOCC2)C[C@H]1C	.	.	.
COc1ccc(-c2ccc(C3[C@H]4CNC[C@@H]3N4S(=O)(=O)c3ccc(OC)cc3)cc2)cc1 (stereo partly specified)	.	.	.
O=C(C[C@H]1CC[C@@H](NC(=O)Nc2ccc(C(F)(F)F)cc2)[C@@H](CO)O1)NCCN1CCCC1	.	.	.
C[C@@H](NC(=O)C[C@H]1CC[C@@H](NC(=O)CN2CCOCC2)[C@@H](CO)O1)c1ccccc1	.	.	17
COc1ccc(NC(=O)O[C@@H](c2ccc(OC)c(O)c2)[C@H](CCO)OC)cc1	.	/	.
COc1ccccc1CNC(=O)C[C@H]1CC[C@@H]2[C@H](COC[C@H](O)CN2C(=O)Nc2ccc(Cl)cc2)O1	.	.	.
COc1ccc(NC(=O)N(C)C[C@H]2OCCCC[C@H](C)Oc3ccc(NC(=O)Nc4cccc5ccccc45)cc3C(=O)N([C@H](C)CO)C[C@H]2C)cc1	.	.	/
COc1ccc(NC(=O)N[C@@H]2CC[C@H](CC(=O)NC3CCCCC3)O[C@@H]2CO)cc1	.	.	.
C[C@@H]1CN([C@H](C)CO)C(=O)c2cc(-c3cccc(C#N)c3)cnc2O[C@H]1CN(C)Cc1ccncc1	.	.	.
